From ChEMBL document CHEMBL4325922, “Restoring Let-7 microRNA Biogenesis Using a Small-Molecule Inhibitor of the Protein-RNA Interaction” (ACS Med Chem Lett, 2018)
Active and inactive are the calls of the source. The calls are words filed in the database; no cut-off is given here.

Experiments:
[1] = molecular target: T1, Protein lin-28 homolog A (Homo sapiens) (UniProt Q9H9Z2); assay: Inhibition of biotinylated-preE-let-7g binding to Lin28a in human JAR cells by pull down assay; type: cell-based
T1 sequence (whole entry): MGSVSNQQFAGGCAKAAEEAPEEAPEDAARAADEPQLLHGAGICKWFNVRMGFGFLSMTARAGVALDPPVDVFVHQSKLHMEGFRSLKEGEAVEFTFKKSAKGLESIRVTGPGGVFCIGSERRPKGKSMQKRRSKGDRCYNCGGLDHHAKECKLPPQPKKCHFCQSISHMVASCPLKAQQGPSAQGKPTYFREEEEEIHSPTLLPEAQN
Procedure, shortened: (§1)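 5′-Biotinylated preE-let-7g is immobilized on streptavidin beads and incubated with proteome from JAR human choriocarcinoma cells, which express Lin28a and Lin28b. Test compound is present during binding, and target engagement is judged by the proteins pulled down.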

[2] = molecular target: T2, Protein lin-28 homolog B (Homo sapiens) (UniProt Q6ZN17); assay: Inhibition of biotinylated-preE-let-7g binding to Lin28b in human JAR cells by pull down assay; type: cell-based; procedure, shortened: as §1
T2 sequence (whole entry): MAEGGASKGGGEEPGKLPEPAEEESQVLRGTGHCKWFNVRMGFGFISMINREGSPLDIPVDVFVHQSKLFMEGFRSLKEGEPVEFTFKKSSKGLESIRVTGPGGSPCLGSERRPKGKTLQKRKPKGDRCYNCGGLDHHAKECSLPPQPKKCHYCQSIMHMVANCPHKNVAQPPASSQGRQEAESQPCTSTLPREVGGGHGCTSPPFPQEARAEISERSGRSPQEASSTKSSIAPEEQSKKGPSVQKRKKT

[3] = molecular target: T3, Protein lin-28 homolog A/B (Homo sapiens) (UniProt Q6ZN17+Q9H9Z2); assay: Inhibition of Lin28a/Lin28b in human MCF7 cells assessed as reduction in HMGA2 expression at 10 uM after 24 hrs by Western blot analysis; type: cell-based
[4] = test system: JAR; assay: Inhibition of sphere formation in human JAR cells at 10 uM after 24 hrs by bright-field microscopic analysis; type: functional, cell-based
Procedure, shortened: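 JAR cells are pretreated with compound for 24 h, then dissociated to single cells. Equal numbers of viable cells are grown for 12 days in sphere-forming media. The degree of sphere formation is assessed under a microscope.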

[5] = molecular target: Endoribonuclease Dicer (Homo sapiens) (UniProt Q9UPY3); assay: Inhibition of recombinant FLAG-tagged human dicer expressed in HEK293 cells assessed as reduction in pre-let-7g microRNA maturation at 5 to 10 uM after 40 mins by SYBR green2 dye based fluorescence assay; type: cell-based
Chain of Endoribonuclease Dicer (Homo sapiens) (Q9UPY3 whole entry): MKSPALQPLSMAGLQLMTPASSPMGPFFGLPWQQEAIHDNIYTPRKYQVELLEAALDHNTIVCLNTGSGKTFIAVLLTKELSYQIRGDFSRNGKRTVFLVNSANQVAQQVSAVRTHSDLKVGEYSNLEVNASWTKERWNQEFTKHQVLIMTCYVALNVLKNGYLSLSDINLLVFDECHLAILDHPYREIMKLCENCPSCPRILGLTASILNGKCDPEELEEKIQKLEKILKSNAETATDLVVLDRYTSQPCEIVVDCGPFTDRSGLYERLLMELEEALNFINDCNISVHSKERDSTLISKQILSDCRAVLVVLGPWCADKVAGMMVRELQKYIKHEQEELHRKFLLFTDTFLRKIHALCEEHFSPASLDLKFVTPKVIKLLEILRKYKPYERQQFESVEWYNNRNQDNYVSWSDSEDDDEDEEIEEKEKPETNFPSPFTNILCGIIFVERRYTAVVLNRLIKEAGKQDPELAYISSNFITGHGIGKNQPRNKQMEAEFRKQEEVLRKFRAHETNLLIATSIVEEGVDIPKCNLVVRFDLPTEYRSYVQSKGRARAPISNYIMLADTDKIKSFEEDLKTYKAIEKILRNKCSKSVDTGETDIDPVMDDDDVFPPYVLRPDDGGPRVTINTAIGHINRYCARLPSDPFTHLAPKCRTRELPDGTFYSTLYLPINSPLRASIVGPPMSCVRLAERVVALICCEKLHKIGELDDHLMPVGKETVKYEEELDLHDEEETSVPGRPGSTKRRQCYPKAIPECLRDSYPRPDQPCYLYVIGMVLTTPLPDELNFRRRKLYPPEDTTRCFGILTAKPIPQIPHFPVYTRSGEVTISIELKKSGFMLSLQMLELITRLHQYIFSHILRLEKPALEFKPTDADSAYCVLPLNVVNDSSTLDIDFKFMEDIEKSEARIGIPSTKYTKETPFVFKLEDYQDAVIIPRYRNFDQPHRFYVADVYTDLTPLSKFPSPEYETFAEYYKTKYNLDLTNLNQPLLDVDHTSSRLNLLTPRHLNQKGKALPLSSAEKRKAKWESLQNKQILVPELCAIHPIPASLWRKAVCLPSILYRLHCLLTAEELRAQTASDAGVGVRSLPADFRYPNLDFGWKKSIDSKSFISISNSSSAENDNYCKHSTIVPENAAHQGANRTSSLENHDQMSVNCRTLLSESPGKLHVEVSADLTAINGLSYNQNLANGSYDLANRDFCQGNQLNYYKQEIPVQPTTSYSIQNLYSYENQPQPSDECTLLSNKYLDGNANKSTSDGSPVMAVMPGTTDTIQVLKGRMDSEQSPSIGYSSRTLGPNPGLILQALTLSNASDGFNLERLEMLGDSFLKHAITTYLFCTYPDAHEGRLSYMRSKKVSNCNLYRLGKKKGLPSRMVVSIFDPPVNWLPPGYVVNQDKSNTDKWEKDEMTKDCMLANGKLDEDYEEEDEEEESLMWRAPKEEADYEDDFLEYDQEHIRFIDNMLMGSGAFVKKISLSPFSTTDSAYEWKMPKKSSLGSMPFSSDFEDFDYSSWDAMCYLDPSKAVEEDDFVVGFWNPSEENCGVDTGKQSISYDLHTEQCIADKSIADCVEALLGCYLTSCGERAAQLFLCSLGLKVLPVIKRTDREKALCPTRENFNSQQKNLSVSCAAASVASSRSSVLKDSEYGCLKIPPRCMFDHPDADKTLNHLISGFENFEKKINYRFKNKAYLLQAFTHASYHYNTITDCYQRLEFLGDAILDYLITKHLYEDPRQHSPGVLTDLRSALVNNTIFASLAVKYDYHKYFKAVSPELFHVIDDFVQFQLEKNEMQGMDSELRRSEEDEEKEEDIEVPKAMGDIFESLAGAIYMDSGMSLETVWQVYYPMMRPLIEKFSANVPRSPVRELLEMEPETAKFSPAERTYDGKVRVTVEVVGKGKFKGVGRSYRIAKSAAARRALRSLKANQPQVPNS

[6] = test system: JAR; assay: Increase in mature let-7i level in Lin28a/b knockdown human JAR cells at 10 uM after 20 hrs by qRT-PCR analysis; type: functional, cell-based
Procedure, shortened: (§2)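 Lin28 knocked-down JAR cells treated for 20 h; let-7 levels measured against U6 snRNA endogenous control; 2 biological replicates.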

[7] = test system: JAR; assay: Increase in mature let-7g level in Lin28a/b knockdown human JAR cells at 10 uM after 20 hrs by qRT-PCR analysis; type: functional, cell-based; procedure, shortened: as §2
[8] = molecular target: T3, Protein lin-28 homolog A/B (Homo sapiens); assay: Inhibition of Lin28a/Lin28b in human JAR cells assessed as reduction in HMGA2 expression after 20 hrs by dual-luciferase reporter gene assay
[9] = molecular target: T3, Protein lin-28 homolog A/B (Homo sapiens); assay: Inhibition of Lin28a/Lin28b in human JAR cells assessed as increase in mature let-7i level after 20 hrs by TRIzol dye based qRT-PCR analysis; type: cell-based
Procedure, shortened: (§3)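 JAR cells (express Lin28a and Lin28b) exposed to compound for 20 h; miRNA levels quantified with U6 snRNA as endogenous control; three or more biological replicates, standard deviation, paired two-tailed t test.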

[10] = molecular target: T4, Protein lin-28 homolog A (Homo sapiens, UniProt Q9H9Z2); assay: Inhibition of Cy5-preE-let-7g binding to recombinant human N-terminal His6-tagged Lin28a expressed in Escherichia coli Rosetta2 (DE3) pLysS measured after 30 to 60 mins by electrophoretic mobility shift assay
T4 sequence (Q9H9Z2 whole entry): T1 sequence (whole entry)

[11] = molecular target: T3, Protein lin-28 homolog A/B (Homo sapiens); assay: Inhibition of Lin28a/Lin28b in human JAR cells assessed as increase in mature let-7d level after 20 hrs by TRIzol dye based qRT-PCR analysis; type: cell-based; procedure, shortened: as §3
[12] = molecular target: T1, Protein lin-28 homolog A (Homo sapiens); assay: Inhibition of PreE-let-7a-1-BHQ2 binding to recombinant human N-terminal His6-tagged/Cy3-labelled Lin28a expressed in Escherichia coli Rosetta2 (DE3) pLysS measured after 30 to 60 mins by FRET assay
[13] = molecular target: T3, Protein lin-28 homolog A/B (Homo sapiens); assay: Inhibition of Lin28a/Lin28b in human JAR cells assessed as increase in mature let-7g level after 20 hrs by TRIzol dye based qRT-PCR analysis; type: cell-based; procedure, shortened: as §3
[14] = test system: PA-1; assay: Increase in mature let-7d level in Lin28a CRISPR-Cas9 knockout human PA1 cells at 10 uM after 20 hrs by qRT-PCR analysis; type: functional, cell-based
Procedure, shortened: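 PA-1 cells with Lin28a fully knocked out by CRISPR/Cas9 editing (clonal lines) treated for 20 h; let-7 levels normalized to U6 snRNA; 2 technical replicates.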

[15] = test system: JAR; assay: Increase in mature let-7d level in Lin28a/b knockdown human JAR cells at 10 uM after 20 hrs by qRT-PCR analysis; type: functional, cell-based; procedure, shortened: as §2
[16] = Cytotoxicity against mouse C8-D1A cells at 10 uM after 24 hrs by WST assay; type: cell-based
[17] = molecular target: T3, Protein lin-28 homolog A/B (Homo sapiens); assay: Inhibition of Lin28a/Lin28b in human paclitaxel-resistant JAR cells assessed as potentiation of paclitaxel induced cytotoxicity at 10 uM pretreated for 30 hrs followed by paclitaxel addition and measured after 72 hrs by WTS assay
Procedure, shortened: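 Paclitaxel-resistant JAR persister cells, enriched by cytotoxic paclitaxel exposure and regrowth without drug. Cells pretreated 30 h with compound, then given paclitaxel for 72 h without compound; WST viability used to derive the paclitaxel IC50.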

[18] = test system: JAR; assay: Effect on miR-98 level in human JAR cells at 5 to 10 uM after 20 hrs by TRIzol dye based qRT-PCR analysis; type: functional, cell-based; procedure, shortened: as §3
[19] = test system: JAR; assay: Inhibition of sphere formation in human JAR cells at 10 uM after 24 hrs by WST assay; type: functional, cell-based
Procedure, shortened: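 JAR cells are pretreated with compound for 24 h, dissociated to single cells, and equal numbers of viable cells are cultured in sphere-forming media for 12 days. Sphere formation is quantified by WST assay. Three biological replicates, standard deviation, paired two-tailed t test.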

[20] = molecular target: T3, Protein lin-28 homolog A/B (Homo sapiens); assay: Inhibition of Lin28a/Lin28b in human JAR cells assessed as reduction in IMP1 expression at 5 to 10 uM after 24 hrs by Western blot analysis; type: cell-based
Procedure, shortened: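 Endogenous let-7 target proteins (HMGA2, IMP1, Ras, Lin28a) detected by Western blot in JAR or PA-1 cells after 24 h compound treatment.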

[21] = test system: PA-1; assay: Cytotoxicity against human PA1 cells after 24 hrs by WST assay; type: functional, cell-based
[22] = molecular target: T1, Protein lin-28 homolog A (Homo sapiens); assay: Inhibition of Lin28a in human PA1 cells assessed as increase in mature let-7g level at 10 uM after 20 hrs by TRIzol dye based qRT-PCR analysis; type: cell-based
Procedure, shortened: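 PA-1 ovarian teratocarcinoma cells (express Lin28a) treated for 20 h; let-7 quantified relative to U6 snRNA; 4 biological replicates, standard deviation, paired two-tailed t test.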

inhibition [1]: Dose-dependent effect
inhibition [2]: Dose-dependent effect
inhibition [3]: inactive
inhibition [5]: inactive
inhibition [8]: Dose-dependent effect
inhibition [9]: Dose-dependent effect
IC50 [10]: 4.8 µM
inhibition [11]: Dose-dependent effect
inhibition [12]: Dose-dependent effect
inhibition [13]: Dose-dependent effect
inhibition [20]: Active
inhibition [22]: Active
Compound: NC(=O)c1c(Nc2ccc(Cl)cc2Cl)[nH]c2c(Cl)ccc(Cl)c2c1=O
inhibition [4]: Active
Activity [6]: inactive
Activity [7]: inactive
Activity [14]: inactive
Activity [15]: inactive
Activity [16]: Toxic
inhibition [17]: Active
Activity [18]: inactive
inhibition [19]: Active
Activity [21]: Active
